In ChEMBL document CHEMBL4130442, “Design, synthesis and structure-activity relationship studies of a focused library of pyrimidine moiety with anti-proliferative and anti-metastasis activities in triple negative breast cancer” (Eur J Med Chem, 2017):
pIC50: −log10 of the molar value. Active and inactive are the calls of the source. The rule behind the calls is not given here.

What was measured:
[1] = biological target: T1, Platelet-derived growth factor receptor beta (Homo sapiens, UniProt P09619); test: Inhibition of PDGFRbeta in human MDA-MB-231 cells assessed as Akt Ser473 phosphorylation level at 2.5 uM incubated for 24 hrs by Western blot relative to untreated control; assay type: cell-based
Summary of the method: (§1)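 Cells were treated 24 h at several concentrations. Pooled adherent and floating cells were lysed in Hepes 50 mM pH 7.4 / 1% Triton X-100 buffer with vanadate, NaF, EDTA, PMSF, aprotinin and leupeptin. Equal protein was run on 10-15% SDS-PAGE and blotted to PVDF. PDGFR-β-AKT-ULK1 pathway phospho-proteins were probed and detected by ECL, with β-actin as loading control.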

[2] = biological target: T1, Platelet-derived growth factor receptor beta; test: Inhibition of PDGFRbeta in human MDA-MB-231 cells assessed as Akt Ser473 phosphorylation level at 2.5 uM incubated for 24 hrs in presence of control siRNA by Western blot relative to untreated control; assay type: cell-based
Summary of the method: (§2)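 Cells were transfected with control or PDGFR-β siRNA, then treated with 2.5 μM compound for 24 h. PDGFR-β-AKT-ULK1 pathway phospho-proteins were assessed by western blot: lysis in Hepes pH 7.4 / Triton buffer, 10-15% SDS-PAGE, PVDF, ECL detection, β-actin as loading control.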

[3] = biological target: T1, Platelet-derived growth factor receptor beta; test: Inhibition of PDGFRbeta in human MDA-MB-231 cells assessed as C-Raf Ser338 phosphorylation level at 2.5 uM incubated for 24 hrs in presence of PDGFRbeta siRNA by Western blot relative to untreated control; assay type: cell-based
MDA-MB-231 [4] = test: Effect on total Ras protein level in human MDA-MB-231 cells at 2.5 uM incubated for 24 hrs in presence of PDGFRbeta siRNA by Western blot relative to untreated control; assay type: cell-based; conditions: mda-mb-231, 24 h
MDA-MB-436 = test: Antiproliferative activity against human MDA-MB-436 cells incubated for 24 hrs by MTT assay; assay type: functional, cell-based; conditions: MDA-MB-436, 24 h
MDA-MB-231 [5] = test: Antiproliferative activity against human MDA-MB-231 cells incubated for 72 hrs by MTT assay; assay type: functional, cell-based; conditions: MDA-MB-231, 72 h
Summary of the method: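 MDA-MB-231 cells grown in DMEM with 10% FBS under 5% CO2 were seeded at 5×10^4 cells/ml. After 24 h, a concentration series was added for 24, 48 or 72 h and viability was read by MTT. IC50 is mean ± SD of triplicates.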

[6] = biological target: T1, Platelet-derived growth factor receptor beta; test: Inhibition of PDGFRbeta in human MDA-MB-231 cells assessed as PDGFRbeta Tyr740 phosphorylation level at 2.5 uM incubated for 24 hrs in presence of control siRNA by Western blot relative to untreated control; assay type: cell-based; summary of the method: as §2
MDA-MB-231 [7] = test: Induction of autophagy in human MDA-MB-231 cells assessed as change in LC3-2 protein level at 2.5 uM incubated for 24 hrs in absence of PDGFRbeta siRNA by Western blot method relative to untreated control; assay type: functional
Summary of the method: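 Before treatment, MDA-MB-231 cells were transfected with control or PDGFR-β siRNA, then exposed to 2.5 μM compound for 24 h. Lysates of pooled adherent and floating cells were immunoblotted (10-15% SDS-PAGE, PVDF, ECL) for PDGFR-β-AKT-ULK1 autophagy signalling markers, with β-actin as loading control.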

MDA-MB-231 [8] = test: Effect on total Ras protein level in human MDA-MB-231 cells at 5 uM incubated for 24 hrs by Western blot relative to untreated control; conditions: mda-mb-231, 24 h
MDA-MB-231 [9] = test: Effect on total PDGFRbeta protein level in human MDA-MB-231 cells at 5 uM incubated for 24 hrs by Western blot relative to untreated control; assay type: ADME, cell-based; conditions: mda-mb-231, 24 h
Summary of the method: (§3)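 MDA-MB-231 cells were exposed for 24 h. Adherent and floating cells were pooled and lysed for 1 h at 4 °C in 50 mM Hepes pH 7.4 with 1% Triton X-100, orthovanadate, NaF, EDTA, PMSF, aprotinin and leupeptin. After 12,000 rpm clearing, equal protein was run on 10-15% SDS-PAGE and blotted to PVDF. Detection used HRP-ECL, with β-actin as loading control and densitometric quantification.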

[10] = biological target: T1, Platelet-derived growth factor receptor beta; test: Inhibition of PDGFRbeta in human MDA-MB-231 cells assessed as ULK Ser555 phosphorylation level at 10 uM incubated for 24 hrs by Western blot relative to untreated control; assay type: cell-based; summary of the method: as §1
[11] = biological target: T1, Platelet-derived growth factor receptor beta; test: Inhibition of PDGFRbeta in human MDA-MB-231 cells assessed as ULK Ser317 phosphorylation level at 2.5 uM incubated for 24 hrs by Western blot relative to untreated control; assay type: cell-based; summary of the method: as §1
MDA-MB-231 [12] = test: Induction of apoptosis in human MDA-MB-231 cells assessed as change in cleaved PARP protein level at 2.5 uM incubated for 24 hrs by Western blot method relative to untreated control; assay type: functional; summary of the method: as §3
[13] = biological target: T1, Platelet-derived growth factor receptor beta; test: Inhibition of PDGFRbeta in human MDA-MB-231 cells assessed as Akt Thr305 phosphorylation level at 2.5 uM incubated for 24 hrs in absence of PDGFRbeta siRNA by Western blot relative to untreated control; assay type: cell-based; summary of the method: as §2
MDA-MB-231 [14] = test: Induction of apoptosis in human MDA-MB-231 cells assessed as change in cleaved PARP protein level at 5 uM incubated for 24 hrs by Western blot method relative to untreated control; assay type: functional; summary of the method: as §3
MDA-MB-231 [15] = test: Inhibition of cell migration in human MDA-MB-231 cells at 2.5 to 10 uM incubated for 24 hrs by scratch wound healing assay; assay type: functional, cell-based
Summary of the method: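 Cells were grown to confluence and the monolayer was scratched with a longitudinally cut 10 μL tip. Cells were treated with 2.5, 5.0 or 10 μM compound for 24 h and wound closure was viewed by phase-contrast microscopy.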

MDA-MB-231 [16] = test: Induction of apoptosis in human MDA-MB-231 cells at 2.5 to 10 uM incubated for 24 hrs by Annexin V/propidium iodide staining based flow cytometry; assay type: functional, cell-based
[17] = biological target: T1, Platelet-derived growth factor receptor beta; test: Inhibition of PDGFRbeta in human MDA-MB-231 cells assessed as Akt Thr305 phosphorylation level at 2.5 uM incubated for 24 hrs in presence of PDGFRbeta siRNA by Western blot relative to untreated control; assay type: cell-based; summary of the method: as §2
MDA-MB-231 [18] = test: Effect on total mTOR protein level in human MDA-MB-231 cells at 10 uM incubated for 24 hrs by Western blot relative to untreated control; assay type: ADME, cell-based; conditions: mda-mb-231, 24 h; summary of the method: as §3
MDA-MB-231 [19] = test: Effect on total Akt protein level in human MDA-MB-231 cells at 5 uM incubated for 24 hrs by Western blot relative to untreated control; assay type: ADME, cell-based; conditions: mda-mb-231, 24 h; summary of the method: as §3
MDA-MB-231 [20] = test: Effect on total ULK1 protein level in human MDA-MB-231 cells at 10 uM incubated for 24 hrs by Western blot relative to untreated control; assay type: ADME, cell-based; conditions: mda-mb-231, 24 h; summary of the method: as §3
MDA-MB-468 = test: Antiproliferative activity against human MDA-MB-468 cells incubated for 24 hrs by MTT assay; assay type: functional, cell-based; conditions: MDA-MB-468, 24 h

T1 sequence (P09619 whole entry): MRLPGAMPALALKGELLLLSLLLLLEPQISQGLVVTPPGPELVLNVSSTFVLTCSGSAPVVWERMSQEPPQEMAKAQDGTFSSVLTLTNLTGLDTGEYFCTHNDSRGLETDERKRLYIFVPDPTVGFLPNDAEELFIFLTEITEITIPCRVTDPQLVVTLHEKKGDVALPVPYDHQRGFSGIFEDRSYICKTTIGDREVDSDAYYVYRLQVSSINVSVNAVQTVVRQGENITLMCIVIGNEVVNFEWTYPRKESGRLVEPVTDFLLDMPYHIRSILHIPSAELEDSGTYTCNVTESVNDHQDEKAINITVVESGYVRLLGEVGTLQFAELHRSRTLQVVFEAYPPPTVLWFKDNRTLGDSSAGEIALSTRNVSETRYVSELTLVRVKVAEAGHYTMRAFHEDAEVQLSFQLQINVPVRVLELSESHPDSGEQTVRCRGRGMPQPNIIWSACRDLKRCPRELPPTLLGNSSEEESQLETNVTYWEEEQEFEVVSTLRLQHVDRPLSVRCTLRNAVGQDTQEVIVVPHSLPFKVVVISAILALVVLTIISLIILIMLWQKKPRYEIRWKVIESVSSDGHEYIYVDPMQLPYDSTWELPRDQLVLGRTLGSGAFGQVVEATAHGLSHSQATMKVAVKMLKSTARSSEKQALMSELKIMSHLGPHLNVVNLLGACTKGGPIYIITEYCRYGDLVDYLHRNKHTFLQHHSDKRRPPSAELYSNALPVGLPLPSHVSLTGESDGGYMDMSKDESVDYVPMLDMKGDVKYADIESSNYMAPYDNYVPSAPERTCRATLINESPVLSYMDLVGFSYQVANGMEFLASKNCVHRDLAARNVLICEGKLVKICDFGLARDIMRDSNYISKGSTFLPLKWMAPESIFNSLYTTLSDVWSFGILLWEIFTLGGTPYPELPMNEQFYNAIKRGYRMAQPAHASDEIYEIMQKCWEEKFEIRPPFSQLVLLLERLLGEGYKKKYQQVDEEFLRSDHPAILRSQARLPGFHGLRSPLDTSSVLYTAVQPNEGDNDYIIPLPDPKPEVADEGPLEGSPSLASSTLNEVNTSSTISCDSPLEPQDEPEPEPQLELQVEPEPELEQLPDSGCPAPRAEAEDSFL

With `COc1cccc(Nc2cc(N3CCN(C(=O)Nc4ccc(C(F)(F)F)cc4)CC3)ncn2)c1` the fold change (FC) [1] was 0.45, the fold change (FC) [2] was 0.88 and the fold change (FC) [3] was 0.85. For the same compound, the “fold change (FC)” value (MDA-MB-231 [4]) was 1.2, the pIC50 (MDA-MB-436) was 5.63 and the pIC50 (MDA-MB-231 [5]) was 6.20. For the same compound, the fold change (FC) [6] was 0.08, the “fold change (FC)” value (MDA-MB-231 [7]) was 2.87 and the “fold change (FC)” value (MDA-MB-231 [8]) was 1.35. The “fold change (FC)” value (MDA-MB-231 [9]) was 1.1, the fold change (FC) [10] was 5.6 and the fold change (FC) [11] was 1.5. The “fold change (FC)” value (MDA-MB-231 [12]) was 0.89, the fold change (FC) [13] was 0.05 and the “fold change (FC)” value (MDA-MB-231 [14]) was 0.85. The inhibition (MDA-MB-231 [15]) was “Active”, the Activity (MDA-MB-231 [16]) was “Active” and the fold change (FC) [17] was 0.04. The “fold change (FC)” value (MDA-MB-231 [18]) was 0.45, the “fold change (FC)” value (MDA-MB-231 [19]) was 0.84 and the “fold change (FC)” value (MDA-MB-231 [20]) was 0.99. It also gave a pIC50 (MDA-MB-468) of 5.50.
